Bioassay records (PubChem BioAssay)
GSTO1 counter = inhibitors of recombinant GSTO1, primary screen, counter-screen for RBBP9 inhibitor project, biochemical, fluorescence polarization; activity-based probe fluorescence polarization; inhibition, % at 5.96 µM; actives 1.1% (n = 300,000); AID 1974, 2009;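 active means inhibition above the campaign mean inhibition plus 3 SD, cut at about 35% in these data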
Apaf1 inhib = inhibitors of human Apaf-1 apoptosome, primary screen, biochemical, DEVD-Rh110 fluorescence, uHTS; Apoptotic protease-activating factor 1 (Homo sapiens), O14727; inhibition, % at 20 µM; reconstituted apoptosome caspase-3 activity; actives 0.71% (n = 330,000); active means inhibition of at least 40% at 20 µM
Target sequence (O14727 whole entry, looked up): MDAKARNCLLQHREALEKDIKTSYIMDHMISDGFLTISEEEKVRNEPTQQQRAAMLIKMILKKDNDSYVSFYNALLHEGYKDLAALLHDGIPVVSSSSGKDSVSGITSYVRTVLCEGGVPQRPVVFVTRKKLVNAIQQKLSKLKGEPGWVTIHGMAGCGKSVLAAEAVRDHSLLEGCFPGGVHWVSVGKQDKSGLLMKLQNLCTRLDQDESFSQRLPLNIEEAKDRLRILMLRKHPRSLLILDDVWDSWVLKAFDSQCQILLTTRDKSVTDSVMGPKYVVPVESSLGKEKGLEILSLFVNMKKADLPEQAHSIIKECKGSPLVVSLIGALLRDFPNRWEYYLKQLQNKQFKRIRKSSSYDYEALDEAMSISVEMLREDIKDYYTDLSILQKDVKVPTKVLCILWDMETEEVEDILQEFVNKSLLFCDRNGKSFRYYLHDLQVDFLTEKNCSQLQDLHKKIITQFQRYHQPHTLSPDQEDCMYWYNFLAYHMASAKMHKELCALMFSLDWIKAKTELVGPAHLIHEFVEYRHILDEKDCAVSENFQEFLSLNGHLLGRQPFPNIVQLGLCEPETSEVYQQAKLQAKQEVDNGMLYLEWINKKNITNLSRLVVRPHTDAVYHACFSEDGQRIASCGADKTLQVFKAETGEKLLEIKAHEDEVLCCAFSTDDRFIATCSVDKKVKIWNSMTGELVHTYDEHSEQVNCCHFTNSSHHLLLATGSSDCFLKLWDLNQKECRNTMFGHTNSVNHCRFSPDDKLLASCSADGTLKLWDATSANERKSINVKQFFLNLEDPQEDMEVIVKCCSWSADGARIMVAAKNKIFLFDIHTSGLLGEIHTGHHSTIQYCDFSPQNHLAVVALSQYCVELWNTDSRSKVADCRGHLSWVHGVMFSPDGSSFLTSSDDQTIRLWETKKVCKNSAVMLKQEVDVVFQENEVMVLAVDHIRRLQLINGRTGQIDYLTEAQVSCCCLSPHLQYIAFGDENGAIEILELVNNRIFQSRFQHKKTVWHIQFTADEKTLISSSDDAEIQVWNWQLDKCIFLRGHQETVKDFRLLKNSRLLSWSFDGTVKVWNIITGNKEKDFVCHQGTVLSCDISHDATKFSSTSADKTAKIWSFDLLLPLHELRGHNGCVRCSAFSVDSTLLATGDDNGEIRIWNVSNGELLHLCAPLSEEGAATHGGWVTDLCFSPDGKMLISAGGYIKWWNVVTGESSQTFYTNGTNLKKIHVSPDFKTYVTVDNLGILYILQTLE
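Material: reconstituted apoptosome with Apaf-1, cytochrome c, caspase-9, procaspase-3, dATP. Technique: Rh110 fluorescence intensity. Buffer or medium: pH 7.5 Hepes buffer with CHAPS, BSA, DTT. Times: 30 min plus 50 min, RT.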
TDP2 inh = human TDP2 enzyme inhibitors, primary screen, biochemical, epi absorbance, recombinant enzyme | Tyrosyl-DNA phosphodiesterase 2 (Homo sapiens), O95551 | T5PNP hydrolysis, p-nitrophenol absorbance 415 nm | inhibition, % at 12.8 µM | actives 0.34% (n = 370,000) | AID 720702, 2013;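 active means inhibition above the mean of all tested compounds plus 3 SD, set per campaign, cut at about 25% in these data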
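Assay system: recombinant human TDP2 / Reagent: T5PNP substrate at 5 mM, a TopII-DNA adduct mimic / Measured by: epi absorbance from released p-nitrophenol / Evaluation: % inhibition relative to enzyme-containing and enzyme-free wells / Control set: enzyme-free and DMSO wells / Replicates: each compound tested once, singlicate / Schedule: enzyme reaction with compound for 2 h at 37 °C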
PP1 inh = PP1-alpha phosphatase inhibitors, primary screen, counter-screen for PP5 inhibitor project, biochemical, fluorescence, OMFP substrate, single point; inhibition, % at 6.7 µM; actives 0.9% (n = 320,000); purified PP1alpha; Serine/threonine-protein phosphatase PP1-alpha catalytic subunit (Homo sapiens), P62136;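 active means inhibition above the mean inhibition of all tested compounds plus 3 SD, computed separately for each screening campaign, cut at about 15% in these data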
PP5 inh = PP5 phosphatase inhibitors, primary screen, biochemical, fluorescence. Serine/threonine-protein phosphatase 5 (Homo sapiens), P53041. purified PP5c, OMFP substrate fluorescence. inhibition, % at 6.7 µM. actives 0.18% (n = 320,000). AID 1987, 2009;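 active means inhibition above the campaign's mean inhibition across all tested compounds plus 3 SD, cut at about 9.5% in these data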
PP5 conf = PP5 phosphatase inhibitors, confirmation, biochemical, fluorescence, human | shares compounds with PP5 inh | Purified PP5, fluorogenic phosphatase substrate | inhibition, % at 6.7 µM | actives 22% (n = 460) | AID 2331, 2010; in the data active means inhibition above about 9.5%
PP1 inh counter = PP1 phosphatase inhibitors, counter-screen for PP5 inhibitor project, biochemical, fluorescence, triplicate; shares compounds with PP5 inh; PP1 enzyme, fluorescent phosphatase substrate; inhibition, % at 6.7 µM; actives 4% (n = 460); AID 2355, 2010; in the data active means inhibition above about 16%
Numbers stand for hits; . = inactive; / = not tested or not shown. Only some compounds are listed: those with a hit (about 2.1% of all), similar ones and a draw of the others.

SMILES	GSTO1 counter	Apaf1 inhib	TDP2 inh	PP1 inh	PP5 inh	PP5 conf	PP1 inh counter
O=C(Nc1ccc(Cl)cc1)[C@@H]1[C@@H]2C(=O)N(c3cccc(F)c3)C(=O)[C@@H]2[C@H]2C=CC=NN21	.	.	.	.	.	/	/
CCCN(CCC)C(=O)CC(c1ccccc1)c1cc(Br)ccc1O (centres undefined)	.	.	.	.	11.5	.	.
COc1ccc(-c2nnc3c4ccccc4c(C)nn23)cc1	.	.	.	.	.	/	/
Cn1c(SCC(=O)N2c3ccccc3CCc3ccccc32)nnc1-c1ccc(O)cc1	.	.	.	.	9.7	.	.
CC(C)c1ccc(C(O)P(=O)(OCc2ccccc2)c2ccc(N(C)C)cc2)cc1 (centres undefined)	.	.	.	.	9.7	.	.
CC1=C(C(=O)Nc2cc(-c3cccc(F)c3)[nH]n2)C2(CCCCC2)OC1=O	.	.	.	.	10.2	14.6	.
COc1ccc(C(=O)Nc2ccc(OCC(F)(F)C(F)F)c(C(F)(F)F)c2)cc1OC	.	.	.	.	12.4	11.2	.
COc1ccc(C(CNC(=O)c2cccc(Br)c2)N2CCCC2)cc1 (centres undefined)	.	.	.	.	10.5	.	.
Cc1cc(C)c2nc(C)cc(Nc3ccc(C(=O)N4CCOCC4)cc3)c2c1	.	.	.	.	10.7	.	.
O=C(Nc1ccc(OCC(F)(F)C(F)F)c(C(F)(F)F)c1)c1ccc(Cl)cc1	.	.	.	.	.	/	/
CCc1ccccc1NC(=O)C1C2C=CC(O2)C1C(=O)O (centres undefined)	.	.	.	.	21.1	.	.
COC(=O)c1cc(-c2cccc(OCc3ccccc3)c2)c(=O)n2c1CCC2	/	/	.	/	/	/	/
CCOC(=O)NC(NC(=S)Nc1ccccc1[N+](=O)[O-])C(Cl)(Cl)Cl (centres undefined)	.	.	.	.	10.5	.	.
C=CCn1c(Cc2cccs2)nnc1SCC(=O)Nc1ccc2c(c1)OCO2	/	/	.	/	/	/	/
CCCCOCCCNC(=O)C[C@H]1C[C@@]2(C(=O)OC)C(=C[C@H](COCc3ccccc3)O[C@@H]2C)N(Cc2ccc(Cl)cc2Cl)C1=O	/	/	.	/	/	/	/
CCCN1CCS(=O)(=O)N(Cc2cn(CC(=O)OCC)nn2)C(C(=O)OC)C1 (centres undefined)	/	/	.	/	/	/	/
O=C(O)CCCN1C(=O)C2C3CCC(O3)C2C1=O (centres undefined)	.	.	.	.	16.9	.	.
COc1cc(C(=O)NC2CCN(C)CC2)ccc1Nc1ncc2c(n1)N(C1CCCCC1)CCC(=O)N2C	/	/	.	/	/	/	/
COc1cc(/C=C2/C(=O)N(c3ccc(C)c(C)c3)N=C2C)cc([N+](=O)[O-])c1O	.	.	.	.	.	/	/
CC(C)N1Cc2nnn(Cc3ccccc3)c2-c2cc(F)ccc2S1(=O)=O	/	/	.	/	/	/	/
Nc1nc(Nc2cccc(F)c2)nc(NCc2ccco2)c1[N+](=O)[O-]	.	.	.	.	10.6	.	.
O=C(Nc1c(F)cc(F)cc1Br)c1cc(-c2ccccc2)on1	.	.	.	.	11.7	.	.
CC(C)C(=O)Nc1cccc(C(=O)Nc2ccccc2C(=O)O)c1	.	.	.	.	10.3	.	.
CCOc1cc(-c2cc(-c3ccc(C)cc3)nc(N)c2C#N)ccc1O	.	.	.	.	9.7	.	.
O=C(COc1cccc2ccccc12)Nc1nc2ccccc2[nH]1	.	.	.	.	10.5	.	.
SMILES	GSTO1 counter	Apaf1 inhib	TDP2 inh	PP1 inh	PP5 inh	PP5 conf	PP1 inh counter
Nc1c(C(=O)O)sc2nc3c(cc12)CCCC3	.	.	.	.	.	/	/
CN(C)Cc1cc(C(C)(C)C)cc(C(C)(C)C)c1O	.	.	.	.	.	/	/
CCCCN1CN2Cc3ccc(C)cc3C2CS1(=O)=O (centres undefined)	/	/	.	/	/	/	/
N#CCC[C@H]1CC[C@]2(CCCN(C(=O)C3CCCC3)C2)O1	/	/	.	/	/	/	/
COc1ccccc1N1CCN(C(=O)c2ccc(COc3cccc4c3OC(C)(C)C4)cc2)CC1	.	.	.	.	11.7	.	.
O=C(Nc1ccccc1C(=O)O)c1cccc(NC(=O)c2ccccc2Br)c1	.	.	.	.	.	/	/
CCOc1ccccc1NC(=O)C1C2C=CC(O2)C1C(=O)O (centres undefined)	.	.	.	.	29.8	.	.
CCC(=O)NC1=C(Nc2ccc(N)cc2)C(=O)c2ccccc2C1=O	.	.	.	.	.	/	/
CCc1ccc(Oc2c(Cl)cnn(-c3ccc(C)cc3)c2=O)cc1	/	/	.	/	/	/	/
C=CCCC1CN(Cc2ccc(OC)cc2)S(=O)(=O)c2c(Oc3ccc(C)cc3)cccc2O1 (centres undefined)	/	/	.	/	/	/	/
CCOC(=O)c1csc(N/N=C2\CCCc3ccccc32)n1	.	.	.	.	.	/	/
CCOc1ccc(S(=O)(=O)NC(C)(C)C)cc1-c1nc2c(C(C)(C)C)nn(C)c2c(=O)[nH]1	.	.	.	.	10.2	.	.
CN1CCN(c2ccc(NC(=O)c3cc([N+](=O)[O-])ccc3N3CCOCC3)cc2)CC1	.	.	.	.	.	/	/
COc1ccc(/C=C/C(=O)NC2=NCCS2)c(OC)c1	/	/	.	/	/	/	/
Cc1c(Br)c([N+](=O)[O-])nn1CCCC(=O)Nc1c(C)n(C)n(-c2ccccc2)c1=O	.	.	.	.	.	/	/
Cc1ccccc1S(=O)(=O)N(CC(O)CN1C(=O)NC(C)(C)C1=O)c1ccccc1 (centres undefined)	.	.	.	.	10.2	.	.
ONC(=Nc1ccccc1Cl)c1ccccc1Cl	.	.	.	.	12.6	.	.
Cc1ccc(C)c(N2CCN(C(=O)Cc3ccc(-n4c(=O)[nH]c5ccsc5c4=O)cc3)CC2)c1	.	.	.	.	12.6	.	.
O=C(Nc1ccc(C(O)(C(F)(F)F)C(F)(F)F)cc1)c1ccc(Cl)c([N+](=O)[O-])c1	.	.	.	.	11.1	.	.
N#CC1=C(N)NC(SCc2ccccc2)=C(C#N)C12CCCCC2	.	.	.	.	12.4	.	.
CC1(C(=O)Nc2ccc3c(c2)OCCO3)CC1(Cl)Cl (centres undefined)	.	.	.	.	19.4	.	.
C[C@H]1[C@@H](OC(=O)NC2CCC2)CC[C@@]23CCCN2C(=O)CCC[C@@H]13	/	/	.	/	/	/	/
